# From PubChem BioAssay
# Hits are enriched below; roughly 2.3% of the tested compounds scored in any of these assays.
# GPR7 antagonist – blocks human GPR7 receptor signaling; GPR7-expressing cells, fluorescence antagonist assay; inhibition, % at 4.4 µM; 1.1% of 290,000 active; in the data active means inhibition above about 16%, passing the limit was not always enough;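 further: cells stimulated with the agonist NPW; 0% = agonist with vehicle and 100% = vehicle without agonist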
# CHT block – human CHT choline transport inhibition | Q9GZV3 | CHT-expressing cells, membrane potential dye, choline response; stronger effect = lower value | B-score at 10 µM | 0.86% of 310,000 active | AID 488975;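 active means B-score over 3 SD under the library average, and starting fluorescence ratio not unusually high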;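 further: choline stimulus applied at its EC90 after an EC20 pre-addition; B-score computed on integrated fluorescence ratio after choline addition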
# Target sequence (Q9GZV3 whole entry, looked up): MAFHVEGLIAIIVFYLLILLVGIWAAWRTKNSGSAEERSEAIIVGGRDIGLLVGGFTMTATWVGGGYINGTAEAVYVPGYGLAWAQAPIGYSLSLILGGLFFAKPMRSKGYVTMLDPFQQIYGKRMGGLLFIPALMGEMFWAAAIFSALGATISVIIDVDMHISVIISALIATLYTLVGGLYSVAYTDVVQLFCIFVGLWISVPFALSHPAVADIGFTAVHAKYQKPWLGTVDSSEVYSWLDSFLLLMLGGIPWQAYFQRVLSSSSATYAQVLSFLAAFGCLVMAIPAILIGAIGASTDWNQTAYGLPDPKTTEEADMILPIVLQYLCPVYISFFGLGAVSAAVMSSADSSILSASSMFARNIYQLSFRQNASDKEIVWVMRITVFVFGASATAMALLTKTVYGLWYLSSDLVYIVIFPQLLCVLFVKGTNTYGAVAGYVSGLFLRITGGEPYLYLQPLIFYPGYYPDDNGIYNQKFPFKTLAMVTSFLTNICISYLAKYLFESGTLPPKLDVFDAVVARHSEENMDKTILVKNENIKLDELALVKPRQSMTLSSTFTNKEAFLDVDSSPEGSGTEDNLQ
# T cell HTS – T cell immune modulation candidate | 2C CD8+ T cell-vesicle binding, flow cytometry; stronger effect = lower value | 0.068% of 330,000 active | AID 2052 | response (vesicle binding), % at 7 µM;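 active means response, share of CD8 T cells binding vesicles, and their 90th percentile fluorescence all below set limits, cut at about 80% in these data, passing the limit was not always enough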;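 further: values below 100% mean blocked vesicle binding to the CD8+ T cells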
#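 Benchmarks: naked versus QL9-loaded vesicles / Assay system: purified 2C TCR transgenic mouse naive CD8+ T cells / Technique: high-throughput flow cytometry with anti-B7-1 and anti-CD8 staining / Timing: Cell–vesicle co-incubation 1.5 h at 37 °C, staining 20 min on ice / Read-out: percent CD8+ FL2 mean versus row control / Probe or stimulus: QL9-loaded Drosophila micro-vesicles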
# pCIP destab – compounds decreasing mouse p/CIP protein stability; Q05BA5; F442A p/CIP-EGFP cells, EGFP fluorescence, 16 h; decrease of EGFP signal, % at 10 µM; 0.01% of 290,000 active; AID 1984;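 active means EGFP signal decrease of at least 30% at 10 µM or well 3 SD below plate mean, unless failing retest; inactive means the rest, including hits failing retest or dose response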
# CHT PAM – human CHT allosteric activation. Q9GZV3. CHT-expressing cells, membrane potential dye, choline EC20; stronger effect = higher value; LV-AA mutant CHT in HEK293 cells. B-score at 10 µM. 0.49% of 310,000 active;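 active means initial fluorescence not abnormally high and integrated response B-score, plate-corrected, over 3 SD above library mean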
# Pemphigus Ab inh – blocks pemphigus antibody binding to human desmoglein-3; P32926; DSG3-coupled beads, scFv-anti-DSG3-GFP binding, flow cytometry; stronger effect = lower value; binding (percent of control), % at 10 µM; 0.48% of 310,000 active; AID 588358;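 active means binding more than 3 SD below its plate's average and above zero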;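 further: hits lower antibody fragment binding to DSG3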
# CHT act confirm – confirmation of human choline transporter (CHT) activators | CHT-expressing cells, membrane potential dye fluorescence (FDSS); % of choline EC20–EC90 response window; HEK293 expressing CHT LV-AA mutant; choline added at its EC20 | 91% of 2,500 active | shares compounds with CHT PAM | activation, % at 10 µM;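 active means primary screen active, with duplicate mean activation above negative control mean plus 3 SD, cut at about 11% in these data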
# HEK293 MP dye – activity in parental HEK293 cells lacking CHT; shares compounds with CHT PAM; membrane potential dye fluorescence (FDSS); measured after EC20 choline addition; 62% of 2,500 active; ratio readout change at 10 µM, hits read low;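 active means duplicate-averaged ratio beyond 3 SD from buffer wells, up or down, though filed actives are nearly all decreases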
# Numbers without * were called inactive; i = inactive; / = no result shown.
SMILES,GPR7 antagonist,CHT block,T cell HTS,pCIP destab,CHT PAM,Pemphigus Ab inh,CHT act confirm,HEK293 MP dye
CCCc1[nH]n(-c2ccc([N+](=O)[O-])cc2)c(=O)c1C=NCCCn1ccnc1,-6,i,319,7,i,112,37*,-48*
Cc1nc2c(C)cccc2c2c1COC2,-10,i,381,1,i,/,55*,-59*
COc1ccc(OC(C)C(=O)Nc2ccc([N+](=O)[O-])cc2)cc1 (centres undefined),20,i,128,5,i,107,/,/
CCCC(=O)Nc1c2c(nn1-c1ccc(OC)cc1)CS(=O)(=O)C2,-8,i,226,1,i,104,/,/
COc1cc(-c2nc(C(=O)NCC3CCCO3)cc3c2[nH]c2ccccc23)cc(OC)c1OC (centres undefined),-2,i,194,-1,i,95,/,/
Cc1ccnc2nc(C(=O)Nc3nccs3)nn12,-4,i,550,-6,i,98,40*,i
CCc1cc2c(N3CCN(c4ccccc4)CC3)ncnc2s1,4,i,352,-17,i,102,16*,i
COc1ccc(OC)c(S(=O)(=O)Nc2ccccc2C)c1,-16,i,294,-7,i,100,/,/
O=C(C1CC1)N1CCN(c2ccnc3cc(Cl)ccc23)CC1,-6,i,373,3,7.3*,96,65*,-67*
O=[N+]([O-])c1ccc(N2CCN(c3ccccc3F)CC2)c(S(=O)(=O)N2CCOCC2)c1,-7,i,422,-12,6.2*,95,34*,i
CN(C)CCSc1nnc2sc3ccccc3n12,-5,i,197,-1,6.6*,100,58*,-55*
COc1ccc(-c2oc3ccc(-c4cc(OC)c(OC)c(OC)c4)cc3c2C#Cc2ccccn2)cc1,/,/,284,/,/,98,/,/
Nc1ccn(CCCNC2CCN(Cc3ccccc3)CC2)c(=O)n1,/,/,/,/,/,110,/,/
CC1CCN(CCCn2c(SCC(=O)Nc3ccccc3Cl)nc3ccccc3c2=O)CC1,16,i,250,-1,6.4*,104,52*,-34*
COC(=O)c1ccc(/C=C(\C#N)c2nc3ccccc3s2)cc1,-4,i,264,-31,i,100,/,/
CNC(=O)C[C@H]1C(=O)N(CCc2ccccc2)C[C@@H]1C,/,/,/,/,/,107,/,/
C[C@@H]1CN([C@@H](C)CO)C(=O)c2cc(NS(=O)(=O)c3ccc(F)cc3)ccc2O[C@@H](C)CCCCO[C@H]1CN(C)C(=O)NC1CCCCC1,/,/,/,/,/,102,/,/
Cc1n(C)c2cc(Cl)ccc2[n+]1Cc1ccccc1,7,i,158,-4,9.3*,109,65*,-44*
COc1ccccc1CC(=O)Nc1cc2oc3ccccc3c2cc1OC,-10,i,407,-11,i,126,/,/
Cc1cc(/C=N/NC(=O)c2c(Br)cnn2C)c(C)n1-c1cccc(Br)c1,-13,i,140,3,i,165,/,/
O=C(NC(=S)Nc1ccccc1OC(F)F)c1ccc2c(c1)OCO2,/,/,204,/,/,96,/,/
COc1ccc(-n2cnnc2SCC(=O)Nc2cccc(S(=O)(=O)N3CCCCC3)c2)cc1,4,i,303,-10,i,101,/,/
